Tested on: Fibroblast
Test: Multiplex assay against human fibroblast
Type: toxicity, cell-based
In short: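 Per cents of healthy-nucleus cells form the tubulin, mitochondrial-mass and membrane-permeability phenotype values. Live cells were stained at seeding with Hoechst33342, BioTracker Green Microtubule Cytoskeleton Dye, MitoTracker Red and Annexin V Alexa Fluor 680. After compound addition they were imaged on a CQ1 microscope at 37°C and 5% CO2, and CellPathfinder machine-learning gating split them into Hoechst high-intensity objects or normal cells, normal cells into healthy, pyknosed or fragmented nuclei, and pyknosed cells into mitotic or apoptotic.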

[1] = 12 h, 1 µM, compound concentration 1 uM, replicate 1
[2] = 12 h, 1 µM, compound concentration 1 uM, replicate 2
[3] = 12 h, 10 µM, compound concentration 10 uM, replicate 1
[4] = 12 h, 10 µM, compound concentration 10 uM, replicate 2
[5] = 24 h, 1 µM, compound concentration 1 uM, replicate 1
[6] = 24 h, 1 µM, compound concentration 1 uM, replicate 2
[7] = 24 h, 10 µM, compound concentration 10 uM, replicate 1
[8] = 24 h, 10 µM, compound concentration 10 uM, replicate 2
[9] = 48 h, 1 µM, compound concentration 1 uM, replicate 1
[10] = 48 h, 1 µM, compound concentration 1 uM, replicate 2
[11] = 48 h, 10 µM, compound concentration 10 uM, replicate 1
[12] = 48 h, 10 µM, compound concentration 10 uM, replicate 2

CC(C)(O)C(=O)N1CCN(c2ccc(C(F)(F)F)c(C3=C(c4c[nH]c5ccccc45)C(=O)NC3=O)c2)CC1 was tested, and the “Population Apoptotic (%)” value [1] was 41%, the “Population Fragmented Nuclei (%)” value [1] was 14% and the “Population Healthy Nuclei (%)” value [1] was 68%. For the same molecule, the “Population Hoechst High Intensity Objects (%)” value [1] was 2%, the “Population Membrane Permeable-Phenotype (%)” value [1] was 0% and the “Population Mitochondria Different-Phenotype (%)” value [1] was 9%. For the same molecule, the “Population Mitotic Cells (%)” value [1] was 58%, the “Population Normal (%)” value [1] was 97% and the “Population Pyknosed Nuclei (%)” value [1] was 17%. For the same molecule, the “Population Tubulin-Different-Phenotype (%)” value [1] was 30%, the “Total Cell Count” value [1] was 144 and the “Population Apoptotic (%)” value [2] was 32%. For the same molecule, the “Population Fragmented Nuclei (%)” value [2] was 30%, the “Population Healthy Nuclei (%)” value [2] was 46% and the “Population Hoechst High Intensity Objects (%)” value [2] was 5%. The “Population Membrane Permeable-Phenotype (%)” value [2] was 5%, the “Population Mitochondria Different-Phenotype (%)” value [2] was 5% and the “Population Mitotic Cells (%)” value [2] was 67%. The “Population Normal (%)” value [2] was 94%, the “Population Pyknosed Nuclei (%)” value [2] was 22% and the “Population Tubulin-Different-Phenotype (%)” value [2] was 56%. For the same molecule, the “Total Cell Count” value [2] was 170, the “Population Apoptotic (%)” value [3] was 33% and the “Population Fragmented Nuclei (%)” value [3] was 17%. For the same molecule, the “Population Healthy Nuclei (%)” value [3] was 50%, the “Population Hoechst High Intensity Objects (%)” value [3] was 4% and the “Population Membrane Permeable-Phenotype (%)” value [3] was 1%. The “Population Mitochondria Different-Phenotype (%)” value [3] was 25%, the “Population Mitotic Cells (%)” value [3] was 66% and the “Population Normal (%)” value [3] was 96%. For the same molecule, the “Population Pyknosed Nuclei (%)” value [3] was 32%, the “Population Tubulin-Different-Phenotype (%)” value [3] was 83% and the “Total Cell Count” value [3] was 125. For the same molecule, the “Population Apoptotic (%)” value [4] was 35%, the “Population Fragmented Nuclei (%)” value [4] was 26% and the “Population Healthy Nuclei (%)” value [4] was 31%. The “Population Hoechst High Intensity Objects (%)” value [4] was 6%, the “Population Membrane Permeable-Phenotype (%)” value [4] was 15% and the “Population Mitochondria Different-Phenotype (%)” value [4] was 10%. For the same molecule, the “Population Mitotic Cells (%)” value [4] was 64%, the “Population Normal (%)” value [4] was 93% and the “Population Pyknosed Nuclei (%)” value [4] was 42%. The “Population Tubulin-Different-Phenotype (%)” value [4] was 90%, the “Total Cell Count” value [4] was 137 and the “Population Apoptotic (%)” value [5] was 50%. The “Population Fragmented Nuclei (%)” value [5] was 22%, the “Population Healthy Nuclei (%)” value [5] was 61% and the “Population Hoechst High Intensity Objects (%)” value [5] was 1%. The “Population Membrane Permeable-Phenotype (%)” value [5] was 0%, the “Population Mitochondria Different-Phenotype (%)” value [5] was 3% and the “Population Mitotic Cells (%)” value [5] was 50%. The “Population Normal (%)” value [5] was 98%, the “Population Pyknosed Nuclei (%)” value [5] was 16% and the “Population Tubulin-Different-Phenotype (%)” value [5] was 40%. For the same molecule, the “Total Cell Count” value [5] was 161, the “Population Apoptotic (%)” value [6] was 31% and the “Population Fragmented Nuclei (%)” value [6] was 31%. For the same molecule, the “Population Healthy Nuclei (%)” value [6] was 45%, the “Population Hoechst High Intensity Objects (%)” value [6] was 8% and the “Population Membrane Permeable-Phenotype (%)” value [6] was 2%. The “Population Mitochondria Different-Phenotype (%)” value [6] was 8%, the “Population Mitotic Cells (%)” value [6] was 68% and the “Population Normal (%)” value [6] was 91%. The “Population Pyknosed Nuclei (%)” value [6] was 23%, the “Population Tubulin-Different-Phenotype (%)” value [6] was 58% and the “Total Cell Count” value [6] was 176. For the same molecule, the “Population Apoptotic (%)” value [7] was 26%, the “Population Fragmented Nuclei (%)” value [7] was 24% and the “Population Healthy Nuclei (%)” value [7] was 40%. The “Population Hoechst High Intensity Objects (%)” value [7] was 7%, the “Population Membrane Permeable-Phenotype (%)” value [7] was 2% and the “Population Mitochondria Different-Phenotype (%)” value [7] was 30%. For the same molecule, the “Population Mitotic Cells (%)” value [7] was 73%, the “Population Normal (%)” value [7] was 92% and the “Population Pyknosed Nuclei (%)” value [7] was 34%. For the same molecule, the “Population Tubulin-Different-Phenotype (%)” value [7] was 79%, the “Total Cell Count” value [7] was 131 and the “Population Apoptotic (%)” value [8] was 36%. For the same molecule, the “Population Fragmented Nuclei (%)” value [8] was 27%, the “Population Healthy Nuclei (%)” value [8] was 33% and the “Population Hoechst High Intensity Objects (%)” value [8] was 3%. For the same molecule, the “Population Membrane Permeable-Phenotype (%)” value [8] was 6%, the “Population Mitochondria Different-Phenotype (%)” value [8] was 20% and the “Population Mitotic Cells (%)” value [8] was 63%. The “Population Normal (%)” value [8] was 96%, the “Population Pyknosed Nuclei (%)” value [8] was 39% and the “Population Tubulin-Different-Phenotype (%)” value [8] was 90%. The “Total Cell Count” value [8] was 138, the “Population Apoptotic (%)” value [9] was 64% and the “Population Fragmented Nuclei (%)” value [9] was 21%. The “Population Healthy Nuclei (%)” value [9] was 61%, the “Population Hoechst High Intensity Objects (%)” value [9] was 5% and the “Population Membrane Permeable-Phenotype (%)” value [9] was 0%. The “Population Mitochondria Different-Phenotype (%)” value [9] was 12%, the “Population Mitotic Cells (%)” value [9] was 36% and the “Population Normal (%)” value [9] was 94%. The “Population Pyknosed Nuclei (%)” value [9] was 17%, the “Population Tubulin-Different-Phenotype (%)” value [9] was 38% and the “Total Cell Count” value [9] was 155. The “Population Apoptotic (%)” value [10] was 41%, the “Population Fragmented Nuclei (%)” value [10] was 33% and the “Population Healthy Nuclei (%)” value [10] was 37%. The “Population Hoechst High Intensity Objects (%)” value [10] was 7%, the “Population Membrane Permeable-Phenotype (%)” value [10] was 1% and the “Population Mitochondria Different-Phenotype (%)” value [10] was 15%. The “Population Mitotic Cells (%)” value [10] was 58%, the “Population Normal (%)” value [10] was 92% and the “Population Pyknosed Nuclei (%)” value [10] was 28%. The “Population Tubulin-Different-Phenotype (%)” value [10] was 67%, the “Total Cell Count” value [10] was 165 and the “Population Apoptotic (%)” value [11] was 54%. The “Population Fragmented Nuclei (%)” value [11] was 33%, the “Population Healthy Nuclei (%)” value [11] was 27% and the “Population Hoechst High Intensity Objects (%)” value [11] was 12%. The “Population Membrane Permeable-Phenotype (%)” value [11] was 0%, the “Population Mitochondria Different-Phenotype (%)” value [11] was 53% and the “Population Mitotic Cells (%)” value [11] was 45%. For the same molecule, the “Population Normal (%)” value [11] was 87%, the “Population Pyknosed Nuclei (%)” value [11] was 38% and the “Population Tubulin-Different-Phenotype (%)” value [11] was 93%. The “Total Cell Count” value [11] was 123, the “Population Fragmented Nuclei (%)” value [12] was 35% and the “Population Healthy Nuclei (%)” value [12] was 25%. For the same molecule, the “Population Hoechst High Intensity Objects (%)” value [12] was 6%, the “Population Membrane Permeable-Phenotype (%)” value [12] was 10% and the “Population Mitochondria Different-Phenotype (%)” value [12] was 30%. The “Population Normal (%)” value [12] was 93%, the “Population Pyknosed Nuclei (%)” value [12] was 40% and the “Population Tubulin-Different-Phenotype (%)” value [12] was 83%. For the same molecule, the “Total Cell Count” value [12] was 129.

Source: ChEMBL document CHEMBL5058577, “EUbOPEN Chemogenomics Library 2 (Multiplex)” (2022)
